The text below walks through data of ChEMBL document CHEMBL5335796, “Novel Psilocin Prodrugs with Altered Pharmacological Properties as Candidate Therapies for Treatment-Resistant Anxiety Disorders” (J Med Chem, 2024).

The structures appear in SMILES notation. Calls of active or inactive are those of the source. The calls are words filed in the database; no cut-off is given here.

Data set [1] is described as follows: Drug metabolism in po dosed C57BL/6 mouse assessed as psilocin formation measured upto 24 hrs by LC-MS analysis. The class given is ADME, organism-based. Conditions: in vivo, dose 1-10 mg/kg.
Data set [2] can be described thus: Drug metabolism in C57BL/6 mouse assessed as psilocin formation at 1 mg/kg, iv measured upto 24 hrs by LC-MS analysis. The class given is ADME, organism-based. Conditions: in vivo.
Data set [3] is described as follows: Metabolic stability in human liver S9 fraction assessed as half life at 2.5 uM measured upto 120 mins in presence of NADPH by LC-MS analysis. The class given is ADME, subcellular. The following applies: for t1/2: s9, 2 h, 2.5 µM. An outline of the steps:
(§1)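 2.5 μM compound at 37 °C in 50 mM potassium phosphate pH 7.4 with 3 mM MgCl2, 1 mM EDTA and an NADPH regenerating system. […] Sampled at 0–120 min in 20-min steps, acetonitrile quench, LC-MS of parent. T1/2 from one-phase exponential decay fit.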

Data set [4] is described as follows: Metabolic stability in human liver microsomes assessed as half life at 2.5 uM measured upto 120 mins in presence of NADPH by LC-MS analysis. The class given is ADME, Microsome. Conditions: for t1/2: microsomes, 2 h, 2.5 µM. Summed up: as §1
Data set [5] is described as follows: Metabolic stability in human intestine S9 fraction assessed as half life at 2.5 uM measured upto 120 mins in presence of NADPH by LC-MS analysis. The following applies: s9, 2 h. The class given is ADME, subcellular. An outline of the steps: as §1
Data set [6] can be described thus: Metabolic stability in human intestine microsomes assessed as half life at 2.5 uM measured upto 120 mins in presence of NADPH by LC-MS analysis. The class given is ADME, Microsome. Conditions: 2 h. Summed up: as §1
Data set [7] is described as follows: Metabolic stability in human serum assessed as half life at 2.5 uM measured upto 120 mins in presence of NADPH by LC-MS analysis. The following applies: 2 h. The class given is ADME, cell-free. An outline of the steps: as §1
Data set [8] can be described thus: Drug metabolism in human liver S9 fraction assessed as psilocin formation at 2.5 uM after 120 mins by LC-MS analysis. The class given is ADME, subcellular. Conditions: s9, 2 h. An outline of the steps: (§2)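 2.5 μM compound in 50 mM potassium phosphate pH 7.4 with 3 mM MgCl2, 1 mM EDTA and an NADPH regenerating system. Incubated at 37 °C with human liver or intestinal S9 or microsomes (400 μg/mL protein) or 10% human AB serum. Acetonitrile quench, then LC-MS; psilocin concentration read at 120 min.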

A short description of data set [9]: Drug metabolism in human liver microsomes assessed as psilocin formation at 2.5 uM after 120 mins by LC-MS analysis. The following applies: 2 h. The class given is ADME, Microsome. Summed up:
as §2

The nature of data set [10]: Drug metabolism in human intestine S9 fraction assessed as psilocin formation at 2.5 uM after 120 mins by LC-MS analysis. The class given is ADME, subcellular. Conditions: s9, 2 h. Summed up: as §2
A short description of data set [11]: Drug metabolism in human intestine microsomes assessed as psilocin formation at 2.5 uM after 120 mins by LC-MS analysis. The class given is ADME, Microsome. Conditions: 2 h. Summed up:
as §2

The nature of data set [12]: Drug metabolism in human serum assessed as psilocin formation at 2.5 uM after 120 mins by LC-MS analysis. The class given is ADME, cell-free. Conditions: 2 h. Summed up:
as §2

A short description of data set [13]: Drug metabolism in C57BL/6 mouse assessed as psilocin formation at 10 mg/kg, po measured after 8 hrs by LC-MS analysis. The class given is ADME, organism-based. The following applies: in vivo.
Data set [14] deals with Mus musculus. Put plainly: Psychedelic activity in mouse assessed as head-twitch response at 1 mg/kg, po measured after 15 to 30 mins. The class given is functional, organism-based. Conditions: time 15-30 min. An outline of the steps: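 C57BL/6 mice, singly housed for 2 days, with 30-min predose chamber acclimation. Single oral 1 mg/kg dose from 100 mM DMSO stock diluted in 0.9% saline; vehicle 1% DMSO in saline. Video-recorded after dosing; head twitches scored blind per 15-min interval (reference time course) or for the 15–30 min window. n = 2–4; one-way ANOVA.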

Data set [15] relates to Mus musculus. Kind of data set: Anxiolytic activity in non-stressed mouse assessed as reduction in marble-burying behavior by measuring decrease in number of buried marbles at 10 mg/kg, po measured after 1 day. The class given is functional, organism-based.
Data set [16] concerns Mus musculus. Kind of data set: Anxiolytic activity in non-stressed mouse assessed as reduction in marble-burying behavior by measuring decrease in number of buried marbles at 10 mg/kg, po measured upto 7 days. The following applies: time <= 7.0 day. The class given is functional, organism-based.
Data set [17] can be described thus: Drug metabolism in C57BL/6 mouse assessed as psilocin formation at 10 mg/kg, po measured at 24 hrs by LC-MS analysis. The class given is ADME, organism-based. Conditions: in vivo.

`COc1ccc(C(=O)Oc2cccc3[nH]cc(CCN(C)C)c23)cc1`: the Drug metabolism result in data set [1] is “Dose-Dependent Effect”; in data set [2], “Metabolite_Detected”; in [8], 1.95 µM; in [9] it was 2.718 µM; in data set [10] it was 0.114 µM; in [11], 0.041 µM. Also, the Drug metabolism in data set [12] was 1.097 µM; in [13] it was “Metabolite_Notdetected”. The t1/2 came out at 21 min in [3]; 17 min in data set [4]; 132 min in data set [5]; 315 min in data set [6]; 1 min in [7]. Also, the result in data set [14], in data set [15] and in data set [16] was Active.

As to `CN(C)CCc1c[nH]c2cccc(OC(=O)OCc3ccccc3)c12`, the Drug metabolism result in data set [1] was “Dose-Dependent Effect”; in [2], “Metabolite_Detected”; in [8], 0.084 µM; in data set [9] it was 0.114 µM; in [10], 0.044 µM; in [11], 0.038 µM. Also, the Drug metabolism in data set [12] is 0 µM; in data set [17], “Metabolite_Detected”. Besides, the t1/2 in data set [4] amounted to 113 min; in [5] it was 529 min; in data set [6], 211 min.

Turning to `CCCC(=O)OCOc1cccc2[nH]cc(CCN(C)C)c12`, the Drug metabolism entry in [1] was “Dose-Dependent Effect”; in data set [8], 0.012 µM; in data set [9] it was 0.073 µM; in data set [10], 0.018 µM; in data set [11] it was 0.043 µM; in data set [12], 0 µM. Also, the Drug metabolism result in [13] is “Metabolite_Notdetected”. The t1/2 is 4 min in [3]; 3 min in data set [4]; 241 min in data set [5]; 74 min in data set [6]; 2 min in data set [7]. The result in data set [14] was inactive.

In the case of `CN(C)CCc1c[nH]c2cccc(O[Si](C)(C)C(C)(C)C)c12`, the Drug metabolism entry in data set [1] was “Dose-Dependent Effect”; in data set [8], 0 µM; in data set [9], 0.012 µM; in data set [10], 0 µM; in [11] it was 0 µM; in [12] it was 0 µM. Further, in data set [13], the Drug metabolism result is “Metabolite_Notdetected”. Also, the t1/2 in data set [3] is given as 191 min; in data set [4] it was 347 min. In addition, the result in data set [14] was Active.

As to `CCCCC(=O)OCOc1cccc2[nH]cc(CCN(C)C)c12`, the Drug metabolism result in [1] was “Dose-Dependent Effect”; in [2], “Metabolite_Detected”; in data set [8] it was 0.07 µM; in data set [9], 0.132 µM; in data set [10] it was 0.055 µM; in data set [11] it was 0.081 µM. Moreover, the Drug metabolism is 0 µM in [12] and “Metabolite_Notdetected” in data set [13]. Besides, the t1/2 is 5 min in [3]; 4 min in data set [4]; 39 min in data set [5]; 112 min in data set [6]; 3 min in [7].

In the case of `CN(C)CCc1c[nH]c2cccc(OC(=O)c3cccc4c3OCCO4)c12`, the Drug metabolism result was “Dose-Dependent Effect” in data set [1]; 0.145 µM in data set [8]; 0.329 µM in [9]; 0 µM in data set [10]; 0 µM in [11]; 0 µM in [12]. Further, the Drug metabolism entry in data set [13] was “Metabolite_Notdetected”. The t1/2 is 529 min in data set [3], 390 min in data set [4] and 113 min in [6]. The result in data set [14] was inactive.

For `CN(C)CCc1cn(C(=O)OCc2ccccc2)c2cccc(OC(=O)OCc3ccccc3)c12`, the Drug metabolism result was “Dose-Dependent Effect” in [1]; 0 µM in data set [8]; 0 µM in data set [9]; 0 µM in data set [10]; 0 µM in data set [11]; 0 µM in data set [12]. The Drug metabolism result in [13] was “Metabolite_Notdetected”. Moreover, the t1/2 is listed as 22 min in [3]; 52 min in [4]; 16 min in data set [5]; 13 min in data set [6]; 0.8 min in data set [7].

Regarding `CN(C)CCc1c[nH]c2cccc(OC(=O)c3c(F)c(F)c(F)c(F)c3F)c12`, the Drug metabolism result is “Dose-Dependent Effect” in data set [1]; 1.244 µM in [8]; 2.554 µM in data set [9]; 0.533 µM in data set [10]; 0.786 µM in data set [11]; 0.45 µM in [12]. In addition, the Drug metabolism entry in data set [13] is “Metabolite_Notdetected”. Moreover, the t1/2 turned out to be 1 min in [3]; 1 min in [4]; 56 min in data set [5]; 32 min in data set [6]; 0.7 min in data set [7]. Also, the result in [14] was Active.

Turning to `CN(C)CCc1c[nH]c2cccc(OC(=O)CC3CC3)c12`, the Drug metabolism entry in data set [1] was “Dose-Dependent Effect”; in data set [2], “Metabolite_Detected”; in data set [8], 1.343 µM; in [9], 1.89 µM; in data set [10] it was 1.384 µM; in data set [11], 0.927 µM. The Drug metabolism is 0.778 µM in data set [12] and “Metabolite_Notdetected” in data set [13]. In addition, the t1/2 in data set [3] was determined as 3 min; in [4] it was 1 min; in [5], 104 min; in data set [6] it was 62 min; in data set [7], 1 min. Also, the outcome in [14] and in [15] was Active.

On to `CC(C)OC(=O)OCOc1cccc2c1c(CCN(C)C)cn2COC(=O)OC(C)C`, for which the Drug metabolism entry in data set [1] was “Dose-Dependent Effect”; in data set [8] it was 0.186 µM; in [9], 0.056 µM; in data set [10], 0 µM; in data set [11], 0 µM; in data set [12], 0 µM. In data set [13], the Drug metabolism entry is on record as “Metabolite_Notdetected”. In addition, the t1/2 in data set [3] amounted to 293 min; in [4], 104 min; in data set [5], 266 min; in data set [6] it was 894 min; in data set [7] it was 3 min.

In the case of `CN(C)CCc1c[nH]c2cccc(OC(=O)SCc3ccccc3)c12`, the Drug metabolism entry in data set [1] was “Dose-Dependent Effect”; in data set [2] it was “Metabolite_Detected”; in data set [8], 1.233 µM; in [9] it was 2.105 µM; in [10], 0 µM; in [11], 0.156 µM. Further, the Drug metabolism was 0.385 µM in data set [12] and “Metabolite_Notdetected” in data set [13]. The results for the half-life at 2.5 µM in [3] (liver S9 fraction) and in data set [4] (liver microsomes) were 5 min and 6 min, respectively. Also, the results for the t1/2 in [5], in data set [6] and in data set [7] were 50 min, 71 min and 14 min, respectively. In addition, the outcome in [14], in data set [15] and in data set [16] was Active.
